Laboratory results: ChEMBL document CHEMBL1123758, “Thromboxane synthetase inhibitors and antihypertensive agents. 3. N-[(1H-imidazol-1-yl)alkyl]heteroaryl amides as potent enzyme inhibitors” (J Med Chem, 1987)
Calls of active or inactive are those of the source.

Tests used:
Rattus norvegicus [1] = assay: Antihypertensive activity was measured in spontaneously hypertensive rats (SHR) at 100 mg/kg peroral dose (2 days); NA denotes inactive; assay type: functional, organism-based; design: dose 100 mg/kg
Summary of the method: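 Male 16-week-old Okamoto SHR, mean arterial pressure about 170 mmHg. Dosed by gavage at 100 mg/kg (or less) as a suspension in 2% preboiled starch, with 0.9% NaCl loading at 25 mL/kg. A second identical dose without saline was given 24 h later. Mean arterial pressure was read at 28 h, using one to three rats. Active if ≤116 mmHg in one rat or a two-rat average ≤122 mmHg.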

[2] = target: T1, Thromboxane-A synthase (Rattus norvegicus) (UniProt P49430); conditions: at 100 µM
T1 sequence (whole entry): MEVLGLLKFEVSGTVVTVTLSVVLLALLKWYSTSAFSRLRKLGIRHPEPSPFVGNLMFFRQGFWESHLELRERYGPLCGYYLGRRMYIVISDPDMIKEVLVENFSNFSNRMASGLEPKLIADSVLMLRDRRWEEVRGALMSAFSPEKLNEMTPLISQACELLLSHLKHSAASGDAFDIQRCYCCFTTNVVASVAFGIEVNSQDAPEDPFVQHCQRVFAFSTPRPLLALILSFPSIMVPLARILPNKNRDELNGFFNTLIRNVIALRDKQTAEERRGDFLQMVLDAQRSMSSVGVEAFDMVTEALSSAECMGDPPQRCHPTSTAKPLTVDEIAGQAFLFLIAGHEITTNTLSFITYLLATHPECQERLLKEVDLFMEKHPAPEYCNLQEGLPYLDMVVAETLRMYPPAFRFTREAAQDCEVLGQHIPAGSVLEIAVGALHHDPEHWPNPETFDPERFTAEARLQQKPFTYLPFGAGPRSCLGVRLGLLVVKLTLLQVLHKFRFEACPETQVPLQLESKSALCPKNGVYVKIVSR

Thromboxane-A synthase = target: T2, Thromboxane-A synthase (Rattus norvegicus, UniProt P49430); assay: Inhibition of thromboxane formation at a concentration of 10e -6 M.
T2 sequence (P49430 whole entry): T1 sequence (whole entry)

[3] = target: T1, Thromboxane-A synthase (Rattus norvegicus); assay: Inhibition of thromboxane formation at a concentration of 10e -4 M.
Summary of the method: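 Washed SHR platelets in oxygenated Krebs phosphate buffer pH 7.4, (4.5-6.0) × 10^4 platelets/µL, with drug or vehicle, 10 min at 37 °C. Stopped on ice with citric acid. TXB2 in the supernatant was measured by direct RIA. Boiled-sample blanks were subtracted, then percent inhibition of TXB2 formation was calculated. Replicate number varies by entry.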

Rattus norvegicus [4] = assay: Antihypertensive activity was measured in spontaneously hypertensive rats (SHR) at 100 mg/kg peroral dose (2 days); active; assay type: functional, organism-based; design: dose 100 mg/kg
Summary of the method: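 Male Okamoto SHR, 16 weeks old, mean arterial pressure about 170 mmHg. Compound suspended in 2% preboiled starch at 50 mg/mL and given by gavage at 100 mg/kg or less with 0.9% NaCl loading (25 mL/kg). An identical dose without saline followed 24 h later. Mean arterial pressure was read 28 h after the first dose in one to three rats. Active: one rat ≤116 mmHg, or mean of two ≤122 mmHg.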

Row | inhibition [2] [%] | IC50 (Thromboxane-A synthase) [nM] | inhibition [3] [%] | Compound | Activity (Rattus norvegicus [1]) | Activity (Rattus norvegicus [4])
1 | 100 | – | – | O=C(NCCCCCn1cncn1)c1ccc(Cl)s1 | inactive | –
2 | 100 | 200 | – | O=C(NCCCCCCn1ccnc1)c1ccc(Cl)s1 | inactive | –
3 | 100 | 2000 | – | CC(CCNC(=O)c1ccc(Cl)s1)n1ccnc1 (stereo unspecified) | – | –
4 | – | – | 87 | O=C(NCCCn1ccnc1)c1ccc(Cl)nc1 | – | –
5 | 91 | – | – | O=C(NCCCCn1ccnc1)c1sc2ccccc2c1Cl | inactive | –
6 | 89 | – | – | Cn1c(C(=O)NCCCn2ccnc2)cc2ccccc21 | inactive | –
7 | 97 | 300 | – | O=C(NCCCn1ccnc1)c1cc2ccccc2o1 | inactive | –
8 | 95 | – | – | Cc1cn(CCCNC(=O)c2ccc(Cl)s2)cn1 | inactive | –
9 | 87 | – | – | O=C(NCCCCn1ccnc1)c1ccco1 | inactive | –
10 | 78 | – | – | Cc1nccn1CCCNC(=O)c1ccc(Cl)s1 | – | –
11 | 83 | – | – | O=C(NCCCn1ccnc1)c1cccnc1 | inactive | –
12 | 64 | – | – | O=C(NCCCn1ccnc1)c1ccc([N+](=O)[O-])o1 | – | Active
13 | 100 | 40 | – | O=C(NCCCCn1ccnc1)c1cc2ccccc2[nH]1 | inactive | –
14 | 96 | – | – | COc1ccc2[nH]c(C(=O)NCCCn3ccnc3)cc2c1 | inactive | –
15 | 100 | 300 | – | O=C(NCCCn1ccnc1)c1sc2ccccc2c1Cl | – | –
16 | 82 | – | – | O=C(NCCCn1ccnc1)c1ccc(Br)o1 | inactive | –
17 | 100 | – | – | O=C(NC/C=C/Cn1ccnc1)c1ccc(Cl)s1 | inactive | –
18 | 30 | – | – | O=C(NCCCn1cncn1)c1cccs1 | inactive | –
19 | 93 | – | – | O=C(NCCCn1ccnc1)c1cccs1 | inactive | –
20 | 95 | – | – | O=C(NCCCn1ccnc1)c1cc2cc(Cl)ccc2[nH]1 | inactive | –
21 | 64 | – | – | O=C(NCCCn1cncn1)c1ccc(Cl)s1 | inactive | –
22 | – | – | 64 | O=C(NCCCn1ccnc1)c1cccnc1Cl | – | –
23 | 100 | 7 | – | O=C(NCCCCCn1ccnc1)c1cc2cc(Cl)ccc2[nH]1 | – | –
24 | 100 | 400 | – | O=C(NCCCn1ccnc1)c1cc(Br)c(Br)s1 | inactive | –
25 | 84 | – | – | O=C(NCCCn1cncn1)c1cc2ccccc2o1 | inactive | –
26 | 100 | – | – | Cc1cn(CCCNC(=O)c2cc3cc(Cl)ccc3[nH]2)cn1 | inactive | –
27 | 85 | – | – | Cc1cn(CCCNC(=O)c2cc3ccccc3n2C)cn1 | inactive | –
28 | 98 | 50 | – | CC(CCNC(=O)c1cc2cc(Cl)ccc2[nH]1)n1ccnc1 (stereo unspecified) | – | –

Row | inhibition [2] [%] | IC50 (Thromboxane-A synthase) [nM] | inhibition [3] [%] | Compound | Activity (Rattus norvegicus [1]) | Activity (Rattus norvegicus [4])
29 | 94 | – | – | O=C(NCCCn1ccnc1)c1cc2ccccc2[nH]1 | – | –
30 | – | – | 44 | Cc1nccn1CCCNC(=O)c1ccc(Cl)nc1 | – | –
31 | – | – | 86 | Cc1cn(CCCNC(=O)c2ccc(Cl)nc2)cn1 | – | –
32 | 65 | – | – | O=C(NCCn1ccnc1)c1ccco1 | – | –
33 | – | – | 98 | CC(CNC(=O)c1ccc(Cl)nc1)Cn1ccnc1 (stereo unspecified) | – | –
34 | 56 | – | – | Cc1nccn1CCCNC(=O)c1cc2ccccc2n1C | inactive | –
35 | 100 | – | – | O=C(NCCCCn1ccnc1)c1cc2cc(Cl)ccc2[nH]1 | – | –
36 | – | 8000 | 94 | O=C(NCCCCn1ccnc1)c1ccc(Cl)nc1 | – | –
37 | 83 | – | – | O=C(NCCCCn1cncn1)c1ccc(Cl)s1 | inactive | –
38 | 96 | – | – | O=C(NCCCn1ccnc1)c1sc2cc(F)ccc2c1Cl | inactive | –
39 | 22 | – | – | O=C(NCCCCn1cncn1)c1ccco1 | inactive | –
40 | – | 3000 | 100 | O=C(NCCCCCn1ccnc1)c1ccc(Cl)nc1 | – | –
41 | 95 | 600 | – | O=C(NCCCn1ccnc1)c1ccc(Cl)s1 | – | –
42 | 96 | 1300 | – | Cc1ccc(C(=O)NCCCn2ccnc2)s1 | inactive | –
43 | 95 | 3000 | – | O=C(NCCCCn1ccnc1)c1cccs1 | – | –
44 | – | 27 | 93 | O=C(NCCCCCCCCn1ccnc1)c1cc2cc(Cl)ccc2[nH]1 | – | –
45 | – | 70 | 96 | O=C(NCCCCCCCCn1ccnc1)c1ccc(Cl)s1 | – | –
46 | 100 | – | – | CC(CNC(=O)c1cc2cc(Cl)ccc2[nH]1)Cn1ccnc1 (stereo unspecified) | – | –
47 | – | 3000 | 98 | CC(CCNC(=O)c1ccc(Cl)nc1)n1ccnc1 (stereo unspecified) | – | –
48 | 100 | 100 | – | O=C(NCCCn1ccnc1)c1cc2cc(Cl)ccc2s1 | inactive | –
49 | 100 | 200 | – | O=C(NCCCCCn1ccnc1)c1ccc(Cl)s1 | inactive | –
50 | 96 | – | – | Cc1ccc2c(Cl)c(C(=O)NCCCn3ccnc3)sc2c1 | inactive | –
51 | 99 | 200 | – | O=C(NCCCCn1ccnc1)c1ccc(Cl)s1 | – | –
52 | 70 | – | – | O=C(NCCn1ccnc1)c1sc2ccccc2c1Cl | – | –
53 | 97 | – | – | O=C(NCCCn1ccnc1)c1ccco1 | inactive | –
54 | 100 | – | – | Cc1cn(CCCNC(=O)c2cc3ccccc3[nH]2)cn1 | inactive | –
55 | 70 | – | – | O=C(NCCCn1cnc(-c2ccccc2)c1)c1ccc(Cl)s1 | inactive | –
